Assay results from PMC12951621 (Toxicology, 2025).

Experiments:
hTERT-RPTEC [1] = assay: Uptake / intracellular accumulation and P ratio, hTERT-RPTEC in 96-well plates; assay type: in vitro ADME, human; details: 24 h, cell lysates and media
Outline: (§1)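 Cells seeded uncoated at 32,000 per well in 96-well plates, grown 6 days at 37°C, 5% CO2, medium changed every 48 h. Exposed to test compound in 150 μL medium (PFAS 5 μM final). Medium sampled at 4 and 24 h; cells PBS-rinsed and M-PER lysed at 24 h. Acetonitrile precipitation with internal standards, then LC-MS/MS. Two-compartment model, P ratio = medium/cell concentration; n ≥ 3.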

hTERT-RPTEC-OAT1 [2] = assay type: in vitro ADME, human; details: 96-well plates; for Accumulation in cells versus medium: 24 h, cell lysates and media, OAT1-overexpressing cells
Outline: as §1

hTERT-RPTEC-OAT1 [3] = assay: Directional transport, recovery and P ratio, hTERT-RPTEC-OAT1 Transwells; assay type: in vitro ADME, human; details: for Recovery pattern, apical (A→B) versus basolateral (B→A) treatment: 24 h, donor and recipient media and cell lysates
Outline: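 hTERT-RPTEC-OAT1 cells seeded on fibronectin-coated (100 μg/mL, 1 h, 37°C) Transwells at 22,050 cells/insert. Cultured 2 days at 37°C, 5% CO2; inserts under 65 Ω×cm2 TEER excluded. Test compound (PFAS 5 μM final) added apically (A→B) or basolaterally (B→A), fresh medium opposite. Both chambers sampled at 4 and 24 h; cells lysed (M-PER, 10 min, RT) at 24 h. LC-MS/MS after acetonitrile precipitation with internal standards. Three-compartment Bayesian MCMC fit gave P1–P4; P ratio = P2P4/P1P3; n ≥ 4.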

[4] = parameters: species or system human; details: index chemical half-life 3.14 years divided by relative renal clearance
hTERT-RPTEC-OAT1 [5] = assay: TEER barrier integrity, hTERT-RPTEC-OAT1 Transwells; assay type: cell-based, human; details: 24 hrs post-treatment
Outline: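 Resistance read with an epithelial voltohmmeter and Ag/AgCl probes after treatment. Blank-membrane resistance subtracted, then multiplied by 0.143 cm2 growth area; reported as Ω×cm2. Pre-treatment cultures under 65 Ω×cm2 excluded; n ≥ 4.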

hTERT-RPTEC-OAT1 [6] = assay: LDH release; assay type: cell-based, human; details: 24 hrs exposure, relative to vehicle controls, 96-well plates
Outline: (§2)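 LDH activity measured with a biochemical kit in medium sampled after 24 h exposure to test compound. Expressed as % of vehicle-treated cultures. Compared by one-way ANOVA with Dunnett's post hoc test (p < 0.05). Replicates: n ≥ 3 in 96-well plates, n ≥ 4 in Transwells.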

hTERT-RPTEC [7] = assay: LDH release; assay type: cell-based, human; details: 24 hrs exposure, relative to vehicle controls, 96-well plates
Outline: as §2

hTERT-RPTEC-OAT1 [8] = assay: LDH release; assay type: cell-based, human; details: 24 hrs exposure, relative to vehicle controls, Transwells
Outline: as §2

hTERT-RPTEC-OAT1 [9] = system: hTERT-RPTEC-OAT1; parameters: species or system human; details: 96-well plates, two-compartment model
Outline: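 96-well P ratio (medium/cell concentration, two-compartment model, assuming P1 = P2) entered a physiologically based kidney model. CLrenal,free was calculated from renal arterial blood flow (QK), proximal tubule flow (QPT) and P ratio, and predictions were set against literature human in vivo values.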

[10] = applied from the basolateral side (B→A)

## O=S(=O)(O)CCC(F)(F)C(F)(F)C(F)(F)C(F)(F)C(F)(F)C(F)(F)C(F)(F)C(F)(F)F [8:2 FTS, 8:2 Fluorotelomer sulfonic acid]
hTERT-RPTEC [1]
  Accumulation in cells versus medium: tended to accumulate more in cells
hTERT-RPTEC-OAT1 [2]
  Accumulation in cells versus medium: tended to accumulate more in cells
hTERT-RPTEC-OAT1 [3]
  Recovery pattern, apical (A→B) versus basolateral (B→A) treatment: divergent recovery patterns depending on dosing orientation

## O=S(=O)(O)C(F)(F)C(F)(F)C(F)(F)C(F)(F)F [PFBS, Perfluorobutanesulfonic acid]
[4]
  Predicted human half-life: Days/Months

## O=C(O)C(F)(F)C(F)(F)C(F)(F)C(F)(F)C(F)(F)C(F)(F)C(F)(F)C(F)(F)C(F)(F)F [PFDA, Perfluorodecanoic acid]
hTERT-RPTEC-OAT1 [5]; [10]
  TEER: small but significant decrease in TEER
hTERT-RPTEC [1]
  Accumulation in cells versus medium: tended to accumulate more in cells
hTERT-RPTEC-OAT1 [2]
  Accumulation in cells versus medium: tended to accumulate more in cells
hTERT-RPTEC-OAT1 [3]
  Recovery pattern, apical (A→B) versus basolateral (B→A) treatment: divergent recovery patterns depending on dosing orientation

## O=C(O)C(F)(F)C(F)(F)C(F)(F)C(F)(F)C(F)(F)F [PFHxA, Perfluorohexanoic acid]
[4]
  Predicted human half-life: Days/Months

## O=C(O)C(F)(F)C(F)(F)C(F)(F)C(F)(F)C(F)(F)C(F)(F)C(F)(F)F [PFOA, Perfluorooctanoic acid]
hTERT-RPTEC-OAT1 [6]
  LDH release: small but significant increase in LDH release

## O=S(=O)(O)C(F)(F)C(F)(F)C(F)(F)C(F)(F)C(F)(F)C(F)(F)C(F)(F)C(F)(F)F [PFOS, Perfluorooctanesulfonic acid]
hTERT-RPTEC-OAT1 [3]
  Recovery pattern, apical (A→B) versus basolateral (B→A) treatment: divergent recovery patterns depending on dosing orientation

## O=C(O)C(F)(F)C(F)(F)C(F)(F)C(F)(F)C(F)(F)C(F)(F)C(F)(F)C(F)(F)C(F)(F)C(F)(F)F [PFUnDA, Perfluoroundecanoic acid]
hTERT-RPTEC-OAT1 [5]; [10]
  TEER: small but significant decrease in TEER
hTERT-RPTEC [1]
  Accumulation in cells versus medium: tended to accumulate more in cells
hTERT-RPTEC-OAT1 [2]
  Accumulation in cells versus medium: tended to accumulate more in cells
hTERT-RPTEC-OAT1 [3]
  Recovery pattern, apical (A→B) versus basolateral (B→A) treatment: divergent recovery patterns depending on dosing orientation

## CCCCCCCC[N+](CCCCCCCC)(CCCCCCCC)CCCCCCCC.[Br-] [TAB, tetraoctyl ammonium bromide, reference compound]
hTERT-RPTEC-OAT1 [6]
  LDH release: significant LDH release
hTERT-RPTEC [7]
  LDH release: significant LDH release
hTERT-RPTEC-OAT1 [5]
  TEER: pronounced reduction in TEER
hTERT-RPTEC-OAT1 [8]
  LDH release: significant LDH release

## C[C@H](Cn1cnc2c(N)ncnc21)OCP(=O)(O)O [Tenofovir, Tenofovir (TFV), reference compound]
hTERT-RPTEC-OAT1 [2]
  P ratio, OAT1-overexpressing cells versus parental cells: roughly 100 fold lower
  Accumulation in cells versus medium: enhanced accumulation in the OAT1-overexpressing cells
hTERT-RPTEC-OAT1 [3]; ratios of measured concentrations
  Intracellular association: higher intracellular association
hTERT-RPTEC-OAT1 [9]
  Predicted renal clearance, OAT1-overexpressing cells versus parental cells: significantly lower
